Calls of active or inactive are those of the source. The calls are words filed in the database; no cut-off is given here.
Target: P2Y purinoceptor 12 (Homo sapiens) (UniProt Q9H244)
Assay: Agonist activity at P2Y12 in human platelets assessed as effect on VASP phosphorylation at 200 uM by CY-QUANT VASP/P2Y12 ELISA method
Procedure, shortened: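 VASP phosphorylation read by CY-QUANT VASP/P2Y12 ELISA kit, run per manufacturer's instructions. Platelets were exposed to PGE1, and PGE1-induced phosphorylation was set as 100%. ADP served as the P2Y12 agonist reference. Compounds were tested at 200 µM together with ADP. Per se effect at 200 µM was checked with PGE1 alone, without ADP.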

P2Y purinoceptor 12 (Homo sapiens), sequence (Q9H244 whole entry): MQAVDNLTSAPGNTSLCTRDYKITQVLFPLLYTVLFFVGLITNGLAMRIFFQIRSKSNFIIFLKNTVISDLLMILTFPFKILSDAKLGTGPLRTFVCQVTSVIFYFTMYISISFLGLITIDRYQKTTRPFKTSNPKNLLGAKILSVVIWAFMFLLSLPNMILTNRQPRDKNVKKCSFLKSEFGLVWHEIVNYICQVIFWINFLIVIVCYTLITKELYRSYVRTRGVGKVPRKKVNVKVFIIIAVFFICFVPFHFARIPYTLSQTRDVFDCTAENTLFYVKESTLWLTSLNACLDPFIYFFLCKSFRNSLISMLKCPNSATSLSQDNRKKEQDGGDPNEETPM

Row | SMILES | Activity
1 | CCCCCCCn1nnc2c([N+](=O)[O-])cccc21 | inactive
2 | O=C(c1ccccc1)n1nnc2c([N+](=O)[O-])cccc21 | inactive
3 | CCCCCCn1nc2cccc([N+](=O)[O-])c2n1 | inactive
4 | CCCCCn1nnc2c([N+](=O)[O-])cccc21 | inactive
5 | CCn1nc2cccc([N+](=O)[O-])c2n1 | inactive
6 | CCCn1nc2cccc([N+](=O)[O-])c2n1 | inactive
7 | CCCCn1nc2cccc([N+](=O)[O-])c2n1 | inactive
8 | Cn1nc2cccc([N+](=O)[O-])c2n1 | inactive
9 | CCCCCCn1nnc2c([N+](=O)[O-])cccc21 | inactive
10 | CCCCCn1nc2cccc([N+](=O)[O-])c2n1 | inactive
11 | CCCCCCCn1nc2cccc([N+](=O)[O-])c2n1 | inactive
12 | Cc1ccc(S(=O)(=O)n2nnc3c([N+](=O)[O-])cccc32)cc1 | inactive
13 | Cn1nnc2cccc([N+](=O)[O-])c21 | inactive
14 | O=[N+]([O-])c1cccc2nn(CCCCl)nc12 | inactive
15 | Cn1nnc2c([N+](=O)[O-])cccc21 | inactive
16 | CCCCn1nnc2c([N+](=O)[O-])cccc21 | inactive
17 | O=[N+]([O-])c1cccc2nn(Cc3ccccc3)nc12 | inactive
18 | O=[N+]([O-])c1cccc2c1nnn2CCCCl | inactive
19 | CCn1nnc2c([N+](=O)[O-])cccc21 | inactive
20 | O=[N+]([O-])c1cccc2c1nnn2Cc1ccccc1 | inactive
21 | CCCCCCCCn1nnc2c([N+](=O)[O-])cccc21 | inactive
22 | CCCCCCCCn1nc2cccc([N+](=O)[O-])c2n1 | inactive
23 | CCCn1nnc2c([N+](=O)[O-])cccc21 | inactive
